High-throughput results as filed in PubChem BioAssay.
Compounds with a hit are over-represented: about 11% of the library has one in this group of screens.
Diaphorase inh: inhibits diaphorase or chemically oxidizes, flagging diaphorase assay artifacts. diaphorase resazurin-to-resorufin fluorescence, NADH, 16 min; bacterial (C. kluyveri) enzyme, not human. inhibition, % at 20 µM. 0.69% of 190,000 active. AID 1217;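 active = primary screen inhibition at 20 µM above a set limit, cut at about 50% in these data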;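 also: plate controls were DMSO with full reaction for no effect and wells lacking NADH for full effect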
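Assay system: diaphorase enzyme from Clostridium kluyveri; Input: enzyme working solution with 0.14 U/mL diaphorase; Timing: 16 min at room temperature; Technique: resorufin fluorescence, excitation 544 nm, emission 590 nm; Benchmarks: positive control minus NADH, DMSO neutral control.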
Diaph act CS: diaphorase activation or chemical reduction counter-screen. Diaphorase/resazurin coupled assay, resorufin fluorescence, 16 min; active compounds read high; 1 = vehicle wells, 0 = NADH-free wells. activation factor at 20 µM. 0.005% of 190,000 active;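 active = diaphorase activity raised at least twofold by the compound at 20 µM; inactive = activation factor below 2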
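Material: Clostridium kluyveri diaphorase, purified enzyme; Quantity: enzyme 0.07 U/mL final; Medium: HEPES pH 7.4 buffer with MgCl2 and Tween 20; Dosing: single compound dose of 20 µM, 1% DMSO final; Schedule: 16 min reaction at room temperature; Measured by: red resorufin fluorescence at 544/590 nm excitation/emission.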
WT yeast gro inh: growth inhibition of WT yeast, mitochondrial fusion screen; AID 1362; mitochondrial fusion phenotypic screen, WT strain; 2.1% of 190,000 active; inhibition, % at 10 µM; in the data active = inhibition above about 58%; tested in S. cerevisiae
Lmaj promast: reduces viability of Leishmania major promastigotes; resazurin fluorescence viability; inhibition, % at 10 µM; 9% of 200,000 active;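 also: promastigotes grown with compound for 44 hours at 28 °C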
G6PDH CS: counter-screen for G6PDH assay hits: L. mesenteroides G6PDH inhibition; Purified L. mesenteroides G6PDH, diaphorase/resazurin coupled fluorescence, 45 min; inhibition, % at 5 µM; 0.12% of 200,000 active; AID 1020
Active calls of the source: *. Rule as the data show it, unless noted: active = inhibition above about 50%; inactive = the rest.

SMILES	Diaphorase inh	Diaph act CS	WT yeast gro inh	Lmaj promast	G6PDH CS
CN(C)C(=O)C12CCC(C)(c3nc4ccccc4nc31)C2(C)C (centres undefined)	2	1	0	-7	40
N#C/C(=C\c1ccc(-c2cccc([N+](=O)[O-])c2)o1)c1nnc(N2CCOCC2)n1-c1ccccc1	37	0.6	-18	63*	15
Cc1oc2c(c1C(=O)N1CCC(C)CC1)C(=O)c1ccccc1C2=O	18	0.8	0	100*	56*
O=C(C1CC1)N1CCc2cc(S(=O)(=O)NC3CCN(Cc4ccccc4)CC3)ccc21	14	0.9	7	59*	4
COC(=O)c1c(C)c2c(C)cc3ccccn3c-2c1C(=O)OC	25	0.8	-4	20	5
O=C(NN1C(=O)c2ccccc2NC1c1ccc([N+](=O)[O-])o1)c1ccc([N+](=O)[O-])cc1 (centres undefined)	19	0.8	-1	95*	7
CCOC(=O)c1c(NC(=O)CN2CCCCC2)sc(CN(C)C)c1-c1ccccc1	14	0.9	28	52*	1
O=C(Nc1ccc(F)c(Cl)c1)N1CCCC1	24	0.8	20	99*	10
O=C(O)COc1ccccc1C(Nc1ccccn1)c1cc(Cl)c2cccnc2c1O (centres undefined)	51*	0.5	-14	7	17
O=C(CCC1CCCC1)N1CCN(C(=O)C2CC2)CC1	11	0.9	-1	-3	10
CC1(C)CC(O)C(C(O)c2cccc([N+](=O)[O-])c2)C(C)(C)N1 (centres undefined)	-2	1	-4	-2	13
CCc1cc(=O)oc2cc(OC(C)=O)cc(OC(C)=O)c12	12	0.9	44	56*	14
CCC(C)c1ccc(NC(=S)Nc2ccc(OC)cc2)cc1 (centres undefined)	19	0.8	72*	13	-5
Cc1ccc(Cc2nnc3n(-c4cccc(C)c4)nc(C(=O)c4ccccc4)n3c2=O)cc1	15	0.8	15	11	4
O=C1CC(c2ccc(Cl)c(Cl)c2)CC(O)=C1C=NCCN1CCNCC1 (centres undefined)	3	1	0	-4	-1
COc1ccc(OCC(O)COc2ccc(OC)cc2)cc1	-1	1	-8	-7	5
O=C(Nc1ccccc1)N1CCCCC1c1cccnc1 (centres undefined)	3	1	-19	77*	-5
O=c1c2ccccc2c(C=NC2CCN(Cc3ccccc3)CC2)c(O)n1Cc1ccc2c(c1)OCO2	10	0.9	23	87*	-4
COC(=O)Nc1ccc(S(=O)(=O)N2c3ccccc3CCC2C)cc1 (centres undefined)	27	0.7	28	100*	2
CCS(=O)(=O)c1nc(S(=O)(=O)c2ccc(Cl)cc2)c(NCc2ccccn2)s1	-1	1	8	4	6
c1ccc2c(Nc3ccc4c(c3)OCCO4)c3c(nc2c1)CCC3	1	1	-18	88*	5
Cc1cccc(-c2nnc(SCc3ccccc3)o2)c1	25	0.8	65*	-7	4
O=C(CCSc1ccccn1)Nc1ccc(Br)cc1	20	0.8	24	47	-3
CNC1=C(N(C(C)=O)c2ccc(Br)cc2)C(=O)c2ccccc2C1=O	41	0.6	-5	99*	52*
CSc1nc2n(n1)C(c1cccs1)C1=C(CCCC1=O)N2 (centres undefined)	23	0.8	-7	-8	11
COc1ccc(C(=O)/C(=C/O)N=Nc2ccc(F)cc2)cc1	18	0.8	-5	61*	3
NC(=O)C1CCN(CC(=O)Nc2ccccc2Sc2ccccc2)CC1	8	0.9	-4	3	12
Cc1ccccc1N1C(=O)CC(N(O)c2ccccc2)C1=O (centres undefined)	1	1	0	-8	3
Cc1c(Cc2ccccc2)sc(NC(=O)/C=C/c2cccc3ccccc23)c1C(N)=O	9	0.9	-5	-4	-13
